Calls of active or inactive are those of the source.
What was measured:
[1] = molecular target: T1, 5-hydroxytryptamine receptor 3A (Rattus norvegicus, UniProt P35563); assay: Displacement of [3H]LY278584 from 5HT3 receptor in rat cortical homogenate
T1 sequence (P35563 whole entry): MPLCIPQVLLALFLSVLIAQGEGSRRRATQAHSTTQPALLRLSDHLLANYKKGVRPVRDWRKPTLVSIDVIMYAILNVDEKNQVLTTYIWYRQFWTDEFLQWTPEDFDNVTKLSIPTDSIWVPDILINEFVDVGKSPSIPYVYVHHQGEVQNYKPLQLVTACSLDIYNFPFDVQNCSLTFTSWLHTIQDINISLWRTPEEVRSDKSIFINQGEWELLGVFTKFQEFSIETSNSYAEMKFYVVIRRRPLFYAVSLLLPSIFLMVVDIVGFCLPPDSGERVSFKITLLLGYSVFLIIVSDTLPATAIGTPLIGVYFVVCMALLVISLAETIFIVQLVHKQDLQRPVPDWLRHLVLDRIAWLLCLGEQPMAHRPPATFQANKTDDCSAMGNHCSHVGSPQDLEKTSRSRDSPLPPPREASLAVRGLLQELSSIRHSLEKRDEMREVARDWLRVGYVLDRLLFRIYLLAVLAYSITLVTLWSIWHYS

Rattus norvegicus = assay: Antagonist activity at 5HT3 receptor in iv dosed urethane-anesthetized Sprague-Dawley rat assessed as inhibition of 1-phenylbiguanide-induced bradycardia administered 5 mins before 1-phenylbiguanide challenge measured after 5 to 30 mins post-treatment by von Bezold-Jarisch reflex test; type: functional; conditions: for ED50: read-out: ID50 (the source's name)
[2] = molecular target: T2, 5-hydroxytryptamine receptor 1A (Rattus norvegicus, UniProt P19327); assay: Displacement of [3H]8-OHDPAT from 5HT1A receptor in rat hippocampus; type: tissue-based
T2 sequence (P19327 whole entry): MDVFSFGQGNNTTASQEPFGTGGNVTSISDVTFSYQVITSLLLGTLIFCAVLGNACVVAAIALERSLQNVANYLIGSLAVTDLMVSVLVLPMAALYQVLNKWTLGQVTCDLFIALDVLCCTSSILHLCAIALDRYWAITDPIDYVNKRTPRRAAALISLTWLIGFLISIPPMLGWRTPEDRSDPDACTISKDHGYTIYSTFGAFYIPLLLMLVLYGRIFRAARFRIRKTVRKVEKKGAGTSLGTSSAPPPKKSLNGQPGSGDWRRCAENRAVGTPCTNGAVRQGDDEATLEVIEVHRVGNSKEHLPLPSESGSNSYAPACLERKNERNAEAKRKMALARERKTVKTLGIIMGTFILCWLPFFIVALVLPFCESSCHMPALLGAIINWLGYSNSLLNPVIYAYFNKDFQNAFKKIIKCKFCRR

[3] = molecular target: 5-hydroxytryptamine receptor 2A (Rattus norvegicus, UniProt P14842); assay: Displacement of [3H]ketanserin from 5HT2A receptor in rat cortex
5-hydroxytryptamine receptor 2A, sequence (P14842 whole entry): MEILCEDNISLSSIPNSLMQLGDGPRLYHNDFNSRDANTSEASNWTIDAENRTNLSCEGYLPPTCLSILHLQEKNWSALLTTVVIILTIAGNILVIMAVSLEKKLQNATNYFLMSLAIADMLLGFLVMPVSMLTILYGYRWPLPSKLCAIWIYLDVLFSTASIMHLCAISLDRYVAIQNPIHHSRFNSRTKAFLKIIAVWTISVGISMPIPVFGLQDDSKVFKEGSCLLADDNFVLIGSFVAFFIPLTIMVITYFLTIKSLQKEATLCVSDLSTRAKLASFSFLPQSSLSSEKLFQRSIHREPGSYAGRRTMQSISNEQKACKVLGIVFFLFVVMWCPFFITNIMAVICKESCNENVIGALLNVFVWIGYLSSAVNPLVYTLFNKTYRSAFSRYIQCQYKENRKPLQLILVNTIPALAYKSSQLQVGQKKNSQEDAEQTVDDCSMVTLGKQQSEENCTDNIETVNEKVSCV

[4] = molecular target: 5-hydroxytryptamine receptor 4 (Cavia porcellus, UniProt O70528); assay: Displacement of [3H]GR-113808 from 5HT4 receptor in guinea pig striatum
5-hydroxytryptamine receptor 4, sequence (O70528 whole entry): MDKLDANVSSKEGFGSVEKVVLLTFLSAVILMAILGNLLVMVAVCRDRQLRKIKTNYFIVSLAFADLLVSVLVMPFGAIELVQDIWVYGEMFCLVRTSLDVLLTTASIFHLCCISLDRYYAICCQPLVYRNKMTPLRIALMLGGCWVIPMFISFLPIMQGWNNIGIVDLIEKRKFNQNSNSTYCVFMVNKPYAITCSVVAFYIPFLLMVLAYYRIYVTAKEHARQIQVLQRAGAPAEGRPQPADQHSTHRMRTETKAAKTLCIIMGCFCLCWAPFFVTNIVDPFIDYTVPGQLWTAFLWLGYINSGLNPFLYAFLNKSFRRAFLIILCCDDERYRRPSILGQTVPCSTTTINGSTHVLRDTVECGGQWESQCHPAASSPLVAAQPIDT

[5] = molecular target: T3, 5-hydroxytryptamine receptor 3A (Cavia porcellus) (UniProt O70212); assay: Agonist activity at 5HT3 receptor in voltage-stimulated guinea pig left atrium assessed as positive inotropic potency at 100 uM; type: functional, tissue-based; conditions: Cardiac atrium
T3 sequence (whole entry): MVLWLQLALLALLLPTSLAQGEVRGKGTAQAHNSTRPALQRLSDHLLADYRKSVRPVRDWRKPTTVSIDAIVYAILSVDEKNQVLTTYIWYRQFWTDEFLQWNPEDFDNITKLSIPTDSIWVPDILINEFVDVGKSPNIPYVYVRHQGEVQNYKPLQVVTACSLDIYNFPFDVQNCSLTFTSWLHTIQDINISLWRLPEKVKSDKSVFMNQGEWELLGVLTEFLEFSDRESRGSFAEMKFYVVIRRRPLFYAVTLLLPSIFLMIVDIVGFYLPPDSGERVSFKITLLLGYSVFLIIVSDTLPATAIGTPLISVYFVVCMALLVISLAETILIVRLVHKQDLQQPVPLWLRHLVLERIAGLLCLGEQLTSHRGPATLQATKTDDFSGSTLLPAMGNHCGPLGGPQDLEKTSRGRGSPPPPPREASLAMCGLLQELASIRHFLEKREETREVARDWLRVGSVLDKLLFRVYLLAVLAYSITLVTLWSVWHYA
Outline: (§1)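 Guinea pig left and right atria were hung in a 15 mL bath of PSS (pH 7.4, 95% O2-5% CO2, 35 °C) with ketanserin 1 µM. The right atrium beat spontaneously; the left was paced at 1 Hz. Cumulative doses (0.1-100 µM; DMSO ≤0.3%) were added after 45-60 min stabilization. Rate or isometric force was recorded. EC50 came from Probit analysis, n≥4. Intrinsic activity was taken relative to 5-HT.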

[6] = molecular target: T3, 5-hydroxytryptamine receptor 3A (Cavia porcellus); assay: Agonist activity at 5HT3 receptor in spontaneously beating guinea pig right atrium assessed as positive chronotropic potency; type: functional, tissue-based; conditions: Cardiac atrium
Outline: (§2)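 Isolated guinea pig atria in PSS (Tyrode) with ketanserin 1 µM, 95% O2-5% CO2, pH 7.4, 35 °C. Right atrium beating spontaneously (rate); left atrium paced 1 Hz, 0.6-0.8 ms pulses near 50% threshold (force). Isometric recording after 45-60 min stabilization.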

[7] = molecular target: T3, 5-hydroxytryptamine receptor 3A (Cavia porcellus); assay: Intrinsic activity at 5HT3 receptor in spontaneously beating guinea pig right atrium assessed as positive chronotropic potency relative to serotonin; conditions: Cardiac atrium; outline: as §1
[8] = molecular target: T3, 5-hydroxytryptamine receptor 3A (Cavia porcellus); assay: Agonist activity at 5HT3 receptor in guinea pig thoracic aorta assessed as positive contractility potency at 100 uM; type: functional, tissue-based
Outline: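 Guinea pig aortic helicoidal strips in PSS at 35 °C, aerated, under 1 g resting force, washed every 20 min for 1 h. Compounds added cumulatively 0.1-100 µM (DMSO vehicle); isometric contraction recorded.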

D(1A) dopamine receptor = D(1A) dopamine receptor (Rattus norvegicus, UniProt P18901); assay: Displacement of [3H]SCH-23390 from dopamine D1 receptor in rat striatum
D(1A) dopamine receptor, sequence (P18901 whole entry): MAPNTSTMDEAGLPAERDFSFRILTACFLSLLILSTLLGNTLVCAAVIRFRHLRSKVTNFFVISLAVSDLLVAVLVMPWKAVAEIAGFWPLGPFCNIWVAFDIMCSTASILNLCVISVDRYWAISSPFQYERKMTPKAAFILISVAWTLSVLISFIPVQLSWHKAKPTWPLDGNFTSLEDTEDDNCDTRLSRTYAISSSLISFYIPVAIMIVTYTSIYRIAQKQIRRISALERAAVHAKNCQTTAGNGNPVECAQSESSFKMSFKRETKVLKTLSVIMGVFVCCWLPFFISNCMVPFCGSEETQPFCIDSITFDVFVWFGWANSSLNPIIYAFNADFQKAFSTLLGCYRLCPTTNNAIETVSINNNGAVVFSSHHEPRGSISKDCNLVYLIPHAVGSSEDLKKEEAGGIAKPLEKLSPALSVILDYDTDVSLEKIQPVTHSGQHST

D(2) dopamine receptor = D(2) dopamine receptor (Rattus norvegicus, UniProt P61169); assay: Displacement of [3H]spiperone from dopamine D2 receptor in rat striatum
D(2) dopamine receptor, sequence (P61169 whole entry): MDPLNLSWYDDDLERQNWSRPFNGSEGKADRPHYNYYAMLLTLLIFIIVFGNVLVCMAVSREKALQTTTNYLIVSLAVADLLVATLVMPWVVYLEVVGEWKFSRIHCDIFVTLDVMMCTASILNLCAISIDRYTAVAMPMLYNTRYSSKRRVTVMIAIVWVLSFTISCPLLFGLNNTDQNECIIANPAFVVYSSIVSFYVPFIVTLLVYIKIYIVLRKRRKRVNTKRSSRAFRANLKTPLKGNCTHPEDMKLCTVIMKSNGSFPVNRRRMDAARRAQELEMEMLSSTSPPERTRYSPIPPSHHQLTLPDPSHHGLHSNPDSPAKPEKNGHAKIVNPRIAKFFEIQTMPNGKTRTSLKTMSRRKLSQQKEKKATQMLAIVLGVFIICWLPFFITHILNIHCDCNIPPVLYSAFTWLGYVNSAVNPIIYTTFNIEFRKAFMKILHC

[9] = molecular target: Muscarinic acetylcholine receptor; assay: Displacement of [3H]QNB from muscarinic receptor in rat cortex
[10] = molecular target: T3, 5-hydroxytryptamine receptor 3A (Cavia porcellus); assay: Agonist activity at 5HT3 receptor in spontaneously beating guinea pig right atrium assessed as positive chronotropic potency at 100 uM; type: functional, tissue-based; conditions: Cardiac atrium; outline: as §1
[11] = molecular target: T4, 5-hydroxytryptamine receptor 3A (Cavia porcellus, UniProt O70212); assay: Antagonist activity at 5HT3 receptor in spontaneously beating guinea pig right atrium assessed as inhibition of serotonin-induced maximum response by noncompetitive binding assay; type: tissue-based, Cardiac atrium
T4 sequence (O70212 whole entry): T3 sequence (whole entry)
Outline: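 Spontaneously beating guinea pig right atrium; 5-HT concentration-response curves (0.001-1.0 µM) before and after 30 min antagonist exposure at three concentrations. IC50 is inhibition of 50% of maximal 5-HT response, Probit analysis, n = 4-6.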

[12] = molecular target: T3, 5-hydroxytryptamine receptor 3A (Cavia porcellus); assay: Agonist activity at 5HT3 receptor in voltage-stimulated guinea pig left atrium assessed as positive inotropic potency; type: functional, tissue-based; conditions: Cardiac atrium; outline: as §2
[13] = molecular target: T3, 5-hydroxytryptamine receptor 3A (Cavia porcellus); assay: Intrinsic activity at 5HT3 receptor in voltage-stimulated guinea pig left atrium assessed as positive inotropic potency relative to serotonin; type: tissue-based; conditions: Cardiac atrium
Outline: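 Electrically paced guinea pig left atrium (1 Hz) in PSS containing ketanserin 1 µM, pH 7.4, 35 °C. Contractile force recorded isometrically while cumulative concentrations of 0.1-100 µM were added (DMSO ≤0.3%). Intrinsic activity is expressed as the maximal response relative to that of 5-HT.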

[14] = molecular target: T1, 5-hydroxytryptamine receptor 3A; assay: Displacement of [3H]zacopride from 5HT3 receptor in rat cortex

O=C(CN1CCN(c2nc3cc(F)ccc3n3cccc23)CC1)NO
Ki [1]: 2.2 nM | ED50 (Rattus norvegicus): 0.05 mg/kg

CN1CCN(c2nc3cc(F)ccc3n3cccc23)CC1
Ki [1]: 0.8 nM | Ki [2]: 0.138 µM | Ki [3]: 124 nM | Ki [4]: > 10 µM | pD2 [5]: inactive | pD2 [6]: 6.79 | Intrinsic activity [7]: 0.6 | pD2 [8]: inactive | ID50 (Rattus norvegicus): Dose-dependent effect | ED50 (Rattus norvegicus): 0.6 mg/kg

O=C(O)CN1CCN(c2ccc3ccccc3n2)CC1
Ki [1]: 11.2 nM | Ki [2]: > 10 µM | Ki [3]: > 10000 nM | Ki [4]: 5.75 µM | Ki (D(1A) dopamine receptor): > 10 µM | Ki (D(2) dopamine receptor): 919 nM | Ki [9]: > 10 µM

O=c1[nH]nc(CN2CCN(c3nc4cc(F)ccc4n4cccc34)CC2)[nH]1
Ki [1]: 17 nM

Fc1ccc2c(c1)nc(N1CCN(Cc3nnn[nH]3)CC1)c1cccn12
Ki [1]: 65 nM

Fc1ccc2c(c1)nc(N1CCN(Cc3nnc[nH]3)CC1)c1cccn12
Ki [1]: 3.4 nM | pD2 [5]: inactive | pD2 [10]: inactive | pD2 [8]: inactive | IC50 [11]: 8.51 µM

Cc1[nH]c2ccc(O)cc2c1CCN
pD2 [12]: 5.51 | Intrinsic activity [13]: 1 | pD2 [6]: 5.06 | Intrinsic activity [7]: 1

Cc1cccc2nc(N3CCN(C)CC3)c3cccn3c12
Ki [14]: 0.8 nM | Ki [2]: > 10 µM

NC(CO)C(=O)N1CCN(c2nc3cc(F)ccc3n3cccc23)CC1 (single isomer, unassigned)
Ki [1]: 237 nM
